Values after ≈ are worked out from the molar mass of the structure shown. Values joined by “and” are separate entries in the source; they are usually repeats but may differ in a detail not shown here. Identical values can stand only once. Where no end group is shown, it is not given here.
Columns and labels:
S aureus (25923) = test: microbe, parasite or virus in culture; assay type: cell-based, Staphylococcus aureus; conditions: for Antimicrobial activity (MIC): 25923, 20 h
in vitro [1] = assay type: cell-based; conditions: human
S. Epidermidis (35984) = test: microbe, parasite or virus in culture; assay type: cell-based; conditions: for Antimicrobial activity (MIC): 35984, 20 h
S. aureus (29213) = test: microbe, parasite or virus in culture; assay type: cell-based, Staphylococcus aureus; conditions: for Antimicrobial activity (MIC): 29213, 20 h
[2] = test system: human lung carcinoma A549 cells; test: Kinetics of peptide-induced cell membrane damage, LIVE/DEAD kit; assay type: cell-based; conditions: LIVE/DEAD dye staining, 120 minutes of incubation
Method in brief: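 A549 cells (freshly trypsinized) seeded at 2 × 10⁴ cells/well in collagen-coated glass chambers, grown overnight in F12K/10% FBS at 37 °C, 5% CO₂. Cells were PBS-washed three times and stained with LIVE/DEAD for 15 min. Test compound was added at a final 10 µM, and confocal images were taken over time (ex 488 nm; em 505–530 nm live, 560 nm dead). Membrane integrity was taken as % green of total green+red pixels.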

[3] = test system: Staphylococcus aureus (ATCC 25923); test: Co-culture of bacteria and mammalian cells: effect on bacteria; assay type: cell-based; conditions: A549 monolayer + S. aureus (25923), 20 µM peptide, 6 hours
Peptide aggregation = assay type: physicochemical
in vitro [4] = assay type: in vitro ADME
[5] = Staphylococcus aureus, 20 h, read-out: Antimicrobial activity (MIC)

| Compound | Antimicrobial activity (MIC) (S aureus (25923)) [µg/mL] | IC50 at 2 h (in vitro [1]) [µM] | Antimicrobial activity (MIC) (S. Epidermidis (35984)) [µg/mL] | Antimicrobial activity (MIC) (S. aureus (29213)) [µg/mL] | MIC (S aureus (25923); [5]) [µg/mL] | MIC (S. Epidermidis (35984); Staphylococcus epidermidis, 20 h, read-out: Antimicrobial activity (MIC)) [µg/mL] | MIC (S. aureus (29213); [5]) [µg/mL] | Cell lysis reached [2] [%] | Effect on S. aureus in co-culture (in words) [3] | Size of peptide aggregates (Nanosizer) (Peptide aggregation; PBS pH 7.4, 37 °C, long (> 4–6 hours / overnight) incubation, Zeta nanosizer) | Aggregate formation at acidic pH (in words) (Peptide aggregation; acidic pH, even very high peptide concentrations and long incubation) | Fraction of peptide in solution existing as aggregates (Peptide aggregation; after overnight incubation, PBS pH 7.4, DLS and congo red) | Time for aggregates to dissolve completely at pH 5.5 (Peptide aggregation; solution pH adjusted from physiological pH to pH=5.5 with HCl) [minutes] | estimated half-life in human sera (in vitro [4]) [h] | remaining at 5 h, 10 µM (in vitro [4]; human, serum) [%] |
| --- | --- | --- | --- | --- | --- | --- | --- | --- | --- | --- | --- | --- | --- | --- | --- |
| FLGALFKALSKLL [PTP-7] | 4 | 9 | 8 | 8 | – | – | – | – | – | – | – | – | – | – | – |
| CC1(C)S[C@@H]2[C@H](NC(=O)Cc3ccccc3)C(=O)N2[C@H]1C(=O)O [Penicillin G] | – | – | – | – | 1 (≈ 2.99 µM) | 4 (≈ 12 µM) | 16 (≈ 47.8 µM) | – | – | – | – | – | – | – | – |
| FLGALFRALSRLL [CL-1] | 8 | – | 4 | 8 | – | – | – | < 100 | only S. aureus were selectively killed | > 2.0 µm and 2.5 µm | unable to form aggregates at acidic pH | 90–95% and ~95% | < 30 | 8 to 9 | > 95 |
